Laboratory results published in the RNAGym collection of RNA variant scans (doi:10.1002/anie.201605470).

B1: Osa-1-4 twister ribozyme (parent)
chain: CCGCCUAACACUGCCAAUGCCGGUCCCAAGCCCGGAUAAAAGUGGAGGGGGCGG

Variants of: B1
Assay: self-cleavage, relative activity (ratio to wild type); higher = more cleavage; co-transcriptional
Summary of the method: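 Values are relative activity: the fraction cleaved, normalised to wild type. A doped DNA template for a 54-nucleotide twister ribozyme from Oryza sativa had 97 % wild-type base and 1 % of each other base at the 48 positions downstream of the cleavage site. The RNA was transcribed in vitro for 2 h at 37 °C so that it could cleave itself co-transcriptionally, then sequenced deeply, with cleavage status scored from the presence or absence of upstream sequence in reads.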
For CCGCCUAACACUGCCAAUGCCGAUCCGAAGCCCGGAUAAAAGUGGAGGGGGCGG, the self-cleavage was 0.05. Variant CCGCCUAACACUGCCAAUGCCGCUCCGAAGCCCGGAUAAAAGUGGAGGGGGCGG has a self-cleavage of 0.03. With CCGCCUAACACUGCCAAUGCCGUUCCGAAGCCCGGAUAAAAGUGGAGGGGGCGG the self-cleavage was 0.02. CCGCCUAACACUGCCAAUGCCGGUCCAAAGCCCGGAUAAAAGUGGAGGGCGCGG gave a self-cleavage of 0.08. CCGCCUAACACUGCCAAUGCCGGUCCAAAGCCCGGAUAAAAGUGGAGGGAGCGG gave a self-cleavage of 0.22. With CCGCCUAACACUGCCAAUGCCGGUCCAAAGCCCGGAUAAAAGUGGAGGGUGCGG the self-cleavage was 0.1. CCGCCUAACACUGCCAAUGCCGGUCCAAAGCCCGGAUAAAAGUGGAAGGGGCGG showed a self-cleavage of 0.24. CCGCCUAACACUGCCAAUGCCGGUCCAAAGCCCGGAUAAAAGUGGACGGGGCGG showed a self-cleavage of 0.36. In the case of CCGCCUAACACUGCCAAUGCCGGUCCAAAGCCCGGAUAAAAGUGGAUGGGGCGG, the self-cleavage is reported as 0.83. CCGCCUAACACUGCCAAUGCCGGUCCGAAGCCCGGAUAAAAGUGGAGGGAGCGG gave a self-cleavage of 0.09. CCGCCUAACACUGCCAAUGCCGGUCCGAAGCCCAGAUAAAAGUGGAGGGGGCGG showed a self-cleavage of 0.07. Work on CCGCCUAACACUGCCAAUGCCGGUCCGAAGCCCUGAUAAAAGUGGAGGGGGCGG yielded a self-cleavage of 0.08. CCGCCUAACACUGCCAAUGCCGGUCCGAAGCCCCGAUAAAAGUGGAGGGGGCGG showed a self-cleavage of 0.05. CCGCCUAACACUGCCAAUGCCGGUCCAAAGCCCGGAUAAAAGUGGAGGAGGCGG showed a self-cleavage of 0.04. CCGCCUAACACUGCCAAUGCCGGUCCAAAGCCCGGAUAAAAGUGGAGGCGGCGG showed a self-cleavage of 0.03. CCGCCUAACACUGCCAAUGCCGGUCCAAAGCCCGGAUAAAAGUGGAGGUGGCGG showed a self-cleavage of 0.04. In the case of CCGCCUAACACUGCCAAUGCCGGUCCGAAGCCCGGAUAAAAUUGGAGGGGGCGG, the self-cleavage is reported as 0.02. With CCGCCUAACACUGCCAAUGCCGGUCCGAAGCCCGGAUAAAAAUGGAGGGGGCGG the self-cleavage was 0.06. With CCGCCUAACACUGCCAAUGCCGGUCCGAAGCCCGGAUAAAACUGGAGGGGGCGG the self-cleavage was 0.07. In the case of CCGCCUAACACUGCCAAUGCCGGUCCGAAGCCCGGAUAAAAGUGGAGGGGGGGG, the self-cleavage is reported as 0.14. Work on CCGCCUAACACUGCCAAUGCCGGUCCGAAGCCCGGAUAAAAGUGGAGGGGGAGG yielded a self-cleavage of 0.08. Variant CCGCCUAACACUGCCAAUGCCGGUCCGAAGCCCGGAUAAAAGUGGAGGGGGUGG has a self-cleavage of 0.16. CCGCCUAACACUGCCAAUGCCGGUCCGAAGCCCGGAUAAAAGUGGAGGCGGCGG showed a self-cleavage of 0.03. In the case of CCGCCUAACACUGCCAAUGCCGGUCCGAAGCCCGGAUAAAAGUGGAGGUGGCGG, the self-cleavage is reported as 0.04. In the case of CCGCCUAACACUGCCAAUGCCGGUCCGAAGCCCGGAUAAAAGUGGAGGAGGCGG, the self-cleavage is reported as 0.04. CCGCCUAACACUGCCAAUGCCGGCCCAAAGCCCGGAUAAAAGUGGAGGGGGCGG showed a self-cleavage of 0.06. With CCGCCUAACACUGCCAAUGCCGGACCAAAGCCCGGAUAAAAGUGGAGGGGGCGG the self-cleavage was 0.04. With CCGCCUAACACUGCCAAUGCCGGGCCAAAGCCCGGAUAAAAGUGGAGGGGGCGG the self-cleavage was 0.02. For CCGCCUAACACUGCCAAUGCCGGUCCAAAGCCCGGAUAAAAGUGAAGGGGGCGG, the self-cleavage was 0.06. In the case of CCGCCUAACACUGCCAAUGCCGGUCCAAAGCCCGGAUAAAAGUGUAGGGGGCGG, the self-cleavage is reported as 0.07. With CCGCCUAACACUGCCAAUGCCGGUCCAAAGCCCGGAUAAAAGUGCAGGGGGCGG the self-cleavage was 0.03. With CCGCCUAACACUGCCAAUGCCAGUCCGAAGCCCGGAUAAAAGUGGAGGGGGCGG the self-cleavage was 0.05. CCGCCUAACACUGCCAAUGCCCGUCCGAAGCCCGGAUAAAAGUGGAGGGGGCGG gave a self-cleavage of 0.03. CCGCCUAACACUGCCAAUGCCUGUCCGAAGCCCGGAUAAAAGUGGAGGGGGCGG showed a self-cleavage of 0.04. Variant CCGCCUAACACUGCCAAUGCCGGUCCGAAGCCCGGAUAAAAGUGGACGGGGCGG has a self-cleavage of 0.86. Work on CCGCCUAACACUGCCAAUGCCGGUCCGAAGCCCGGAUAAAAGUGGAAGGGGCGG yielded a self-cleavage of 0.15. With CCGCCUAACACUGCCAAUGCCGGUCCGAAGCCCGGAUAAAAGUGGAUGGGGCGG the self-cleavage was 0.21. CCGCCUAACACUGCCAAUGCCGGUCCAAAGCCCGGAUAAAAGUGGAGGGGGCAG showed a self-cleavage of 0.09. For CCGCCUAACACUGCCAAUGCCGGUCCAAAGCCCGGAUAAAAGUGGAGGGGGCCG, the self-cleavage was 0.05. For CCGCCUAACACUGCCAAUGCCGGUCCAAAGCCCGGAUAAAAGUGGAGGGGGCUG, the self-cleavage was 0.06. Work on CCGCCUAACACUGCCAAUGCCGGUCCGAAGCCCGAAUAAAAGUGGAGGGGGCGG yielded a self-cleavage of 0.12. With CCGCCUAACACUGCCAAUGCCGGUCCGAAGCCCGCAUAAAAGUGGAGGGGGCGG the self-cleavage was 0.04. Variant CCGCCUAACACUGCCAAUGCCGGUCCGAAGCCCGUAUAAAAGUGGAGGGGGCGG has a self-cleavage of 0.1. Variant CCGCCUAACACUGCCAAUGCCGGUCCGAAGCUCGGAUAAAAGUGGAGGGGGCGG has a self-cleavage of 0.05. In the case of CCGCCUAACACUGCCAAUGCCGGUCCGAAGCACGGAUAAAAGUGGAGGGGGCGG, the self-cleavage is reported as 0.02. Variant CCGCCUAACACUGCCAAUGCCGGUCCGAAGCGCGGAUAAAAGUGGAGGGGGCGG has a self-cleavage of 0.05. CCGCCUAACACUGCCAAUGCCGGUCCGAAGCCCGGAUAAAAGUAGAGGGGGCGG gave a self-cleavage of 0.06. CCGCCUAACACUGCCAAUGCCGGUCCGAAGCCCGGAUAAAAGUUGAGGGGGCGG showed a self-cleavage of 0.05.
